These results are taken from ChEMBL document CHEMBL1151246, “New crinine-type alkaloids with inhibitory effect on induction of inducible nitric oxide synthase from Crinum yemense” (J Nat Prod, 2004).

The subject of test [1] is Macrophage. Put plainly: Inhibition of LPS-induced NO production in ddY mouse macrophages at 1 uM after 20 hrs by Griess reagent assay relative to control. The class given is functional. In short, it runs like this:
(§1)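 Thioglycolate-elicited peritoneal macrophages from male ddY mice were precultured 1 h; nonadherent cells were washed off. Adherent cells (5 × 10⁵/well, RPMI 1640 with 5% FCS) were exposed 20 h to 10 μg/mL LPS with compound (1–100 μM, 0.5% DMSO final). Nitrite in the medium was measured with Griess reagent. Inhibition = (A−B)/(A−C) × 100 against LPS-only and unstimulated wells; IC50 was read graphically, N = 4, means ± SEM.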
A general note: Nitrite, measured by Griess reagent, commonly stands in for NO production.

Test [2] deals with Macrophage. Put plainly: Inhibition of LPS-induced NO production in ddY mouse macrophages at 3 uM after 20 hrs by Griess reagent assay relative to control. The class given is functional. In short, it runs like this: as §1
The test system of test [3] is Macrophage. Put plainly: Inhibition of LPS-induced NO production in ddY mouse macrophages at 10 uM after 20 hrs by Griess reagent assay relative to control. The class given is functional. The essentials: as §1
Test [4] concerns Macrophage. Put plainly: Inhibition of LPS-induced NO production in ddY mouse macrophages at 30 uM after 20 hrs by Griess reagent assay relative to control. Format: functional. In short, it runs like this: as §1
For test [5], the system named is Macrophage. Put plainly: Inhibition of LPS-induced NO production in ddY mouse macrophages at 100 uM after 20 hrs by Griess reagent assay relative to control. Format: functional. In short, it runs like this: as §1
For test [6], the system named is Macrophage. Put plainly: Inhibition of LPS-induced NO production in ddY mouse macrophages after 20 hrs by Griess reagent assay. The class given is functional, cell-based. In short, it runs like this:
as §1

With `O[C@H]1C=C[C@]23c4cc5c(cc4CN(C[C@@H]2O)[C@H]3C1)OCO5`, the inhibition (commonly the change of the read-out against control, counted positive when it falls) at 1 µM with Macrophage [1] turned out to be 3.1%. In addition, in the test with Macrophage [2], the inhibition at 3 µM was 7.4%. The inhibition at 10 µM in the test with Macrophage [3] was 28.6%. Moreover, the inhibition at 30 µM in the test on Macrophage [4] amounted to 55.6%. In the test with Macrophage [5], the inhibition at 100 µM was determined as 82%. The IC50 (usually the concentration needed to halve the response being measured) in the test on Macrophage [6] was 24 µM.

As to `CO[C@H]1C=C[C@@]23c4cc5c(cc4CN(C[C@@H]2O)[C@H]3C1)OCO5`, the inhibition at 1 µM in the test with Macrophage [1] was determined as 8.1%. The inhibition at 3 µM in the test on Macrophage [2] turned out to be 7.8%. In addition, in the test with Macrophage [3], the inhibition at 10 µM came out at 30.2%. For the same compound, the inhibition at 30 µM with Macrophage [4] was determined as 65.2%. Also, the inhibition at 100 µM in the test on Macrophage [5] is 86.1%. Besides, the IC50 in the test with Macrophage [6] came to 1.8 µM.

As for `CO[C@H]1C=C[C@]23c4cc5c(cc4C(O)N(C[C@H]2O)[C@H]3C1)OCO5` (mixture of isomers), the inhibition at 1 µM with Macrophage [1] was -11.2%. Also, in the test on Macrophage [2], the inhibition at 3 µM is -23.1%. The inhibition at 10 µM in the test with Macrophage [3] stood at 6.3%. Besides, the inhibition at 30 µM in the test on Macrophage [4] amounted to 30.3%. Also, the inhibition at 100 µM with Macrophage [5] stood at 69.5%. Besides, the IC50 in the test with Macrophage [6] was found to be 5.4 µM.

With `OC1c2cc3c(cc2[C@]24C=C[C@@H](O)C[C@@H]2N1C[C@H]4O)OCO3` (mixture of isomers) [YEMENINE C], in the test on Macrophage [1], the inhibition at 1 µM is 9.7%. Besides, the inhibition at 3 µM in the test on Macrophage [2] amounted to 1.6%. Further, the inhibition at 10 µM in the test with Macrophage [3] is 0.5%. Also, the inhibition at 30 µM in the test on Macrophage [4] was found to be 18.3%. Further, in the test on Macrophage [5], the inhibition at 100 µM was found to be 31.3%.

For `O=C(/C=C/c1ccc(O)c(O)c1)OCCc1ccccc1` [CAFFEIC ACID PHENETHYL ESTER], the inhibition at 1 µM in the test on Macrophage [1] was 3.8%. In addition, the inhibition at 3 µM in the test with Macrophage [2] was found to be 1.4%. Besides, the inhibition at 10 µM with Macrophage [3] amounted to 68.2%. In the test with Macrophage [4], the inhibition at 30 µM came out at 93.7%. Also, the inhibition at 100 µM in the test with Macrophage [5] is 99.6%. The compound also showed a concentration for half-maximal inhibition (IC50) with Macrophage [6] of 15 µM.

Regarding `N=C(N)NCCSSCCNC(=N)N` [GUANIDINOETHYLDISULFIDE], the inhibition at 1 µM with Macrophage [1] amounted to 6.2%. In addition, the inhibition at 3 µM in the test with Macrophage [2] was 24.4%. For the same compound, the inhibition at 10 µM in the test with Macrophage [3] is 57.9%. For the same compound, in the test on Macrophage [4], the inhibition at 30 µM was determined as 89.7%. Moreover, the inhibition at 100 µM with Macrophage [5] was determined as 97.9%. In addition, half-maximal inhibition in the test with Macrophage [6] (IC50) required 7.4 µM.

As for `CO[C@H]1[C@@H](OC)C[C@H](C)[C@@H](OC)C2=CC(=O)C=C(NC(=O)/C(C)=C/C=C/[C@H](OC)[C@@H](OC(N)=O)/C(C)=C/[C@@H]1C)C2=O` [HERBIMYCIN], the inhibition at 1 µM in the test on Macrophage [1] was 48%. The inhibition at 3 µM with Macrophage [2] came to 77%. The compound further had an IC50 in the test with Macrophage [6] of 0.094 µM.

Turning to `O[C@H]1[C@H]2c3cc4c(cc3CN3CCC(=C[C@@H]1O)[C@H]23)OCO4` [LYCORINE], the inhibition at 1 µM in the test on Macrophage [1] was determined as 0%. In the test with Macrophage [2], the inhibition at 3 µM turned out to be 2.8%. For the same compound, the inhibition at 10 µM with Macrophage [3] is 20.6%. In the test with Macrophage [4], the inhibition at 30 µM is 54.4%. The inhibition at 100 µM with Macrophage [5] was found to be 91.4%. In the test on Macrophage [6], this compound yielded an IC50 of 2.5 µM.

`CNC(=N)NCCC[C@H](N)C(=O)O` [TILARGININE]: in the test on Macrophage [1], the inhibition at 1 µM is 5.9%. Also, the inhibition at 3 µM with Macrophage [2] came to 10.3%. In addition, in the test with Macrophage [3], the inhibition at 10 µM was found to be 15%. Further, the inhibition at 30 µM with Macrophage [4] was found to be 34.1%. In the test on Macrophage [5], the inhibition at 100 µM was 63.1%. In the test on Macrophage [6], this compound had an IC50 of 57 µM.

With `c1ccc2c(c1)ncc1cc3c(cc12)OCO3` [TRISPHAERIDINE], in the test with Macrophage [1], the inhibition at 1 µM is -7.1%. Moreover, the inhibition at 3 µM in the test with Macrophage [2] was -6.9%. Also, in the test on Macrophage [3], the inhibition at 10 µM is -3.4%. Also, the inhibition at 30 µM with Macrophage [4] was -7%. In the test on Macrophage [5], the inhibition at 100 µM was 0.3%.

As for `O[C@@H]1C=C[C@]23CCN(Cc4cc5c(cc42)OCO5)[C@H]3C1` [VITTATINE], the inhibition at 1 µM with Macrophage [1] was -0.2%. For the same compound, the inhibition at 3 µM in the test on Macrophage [2] is -12.5%. Besides, in the test with Macrophage [3], the inhibition at 10 µM was determined as 7.1%. Also, the inhibition at 30 µM in the test on Macrophage [4] came out at 13.1%. In addition, the inhibition at 100 µM in the test on Macrophage [5] came out at 42.4%.

`CC(=O)O[C@H]1C=C[C@]23c4cc5c(cc4CN(C[C@@H]2O)[C@H]3C1)OCO5` [YEMENINE A]: in the test on Macrophage [1], the inhibition at 1 µM worked out at 10.4%. In addition, the inhibition at 3 µM with Macrophage [2] was determined as 38.1%. The inhibition at 10 µM in the test on Macrophage [3] was found to be 69%. In addition, the inhibition at 30 µM in the test on Macrophage [4] stood at 93%. Besides, in the test on Macrophage [5], the inhibition at 100 µM was determined as 98.5%. The midpoint of inhibition in the test with Macrophage [6], the IC50, lay at 4.9 µM.
